# In ChEMBL document CHEMBL1126775, “A pharmacological, crystallographic, and quantum chemical study of new inotropic agents” (J Med Chem, 1993):
# Several values for one entry are separate records, joined by “and”; a condition that tells them apart may be missing. Equal entries are not always repeated.
# Legend:
# Cavia porcellus [1] = species on record: Cavia porcellus; experiment: Effect on frequency rate of spontaneously beating atria from reserpine treated guinea pigs at the concentration of 10 e-3 M; format: functional
# [2] = Logarithm of the sum of contributions of each atom to the total lipophilicity of the molecule; format: physicochemical; conditions: octanol/water
# Cavia porcellus [3] = species on record: Cavia porcellus; experiment: Effect on contractile force of spontaneously beating atria from reserpine treated guinea pigs at the concentration of 2 x 10 e-3 M; format: functional
# Cavia porcellus [4] = species on record: Cavia porcellus; experiment: Inotropic effect in electrically driven left atrium from reserpine-treated guinea pig at the concentration of 2 x 10 e-3 M; format: functional, Cardiac atrium
# How it was run: (§1)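 Atria from reserpine-pretreated guinea pigs (2 mg/kg ip, 48 and 24 h), tyramine-unresponsive only. Left atrium loaded 0.5 g, paced at 1.5 Hz with 3-ms square pulses at 10–20% above threshold. Equilibrated 90 min. Agents added cumulatively, 5 min per concentration. Isometric developed tension expressed as % increase over control.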
# Cavia porcellus [5] = species on record: Cavia porcellus; experiment: Effect on contractile force of spontaneously beating atria from reserpine treated guinea pigs at the concentration of 5x 10 e-4 M; format: functional
# Cavia porcellus [6] = species on record: Cavia porcellus; experiment: Effect on contractile force of spontaneously beating atria from reserpine treated guinea pigs at the concentration of 10 e-5 M; format: functional
# Cavia porcellus [7] = species on record: Cavia porcellus; experiment: Effect on frequency rate of spontaneously beating atria from reserpine treated guinea pigs at the concentration of 5 x 10 e-4 M; format: functional
# Cavia porcellus [8] = species on record: Cavia porcellus; experiment: Inotropic effect in electrically driven left atrium from reserpine-treated guinea pig at the concentration of 10 e-5 M; format: functional, Cardiac atrium; how it was run: as §1
# Cavia porcellus [9] = species on record: Cavia porcellus; experiment: Effect on frequency rate of spontaneously beating atria from reserpine treated guinea pigs at the concentration of 10 e-5 M; format: functional
# Cavia porcellus [10] = species on record: Cavia porcellus; experiment: Inotropic effect in electrically driven left atrium from reserpine-treated guinea pig at the concentration of 5 x 10 e-4 M; format: functional, Cardiac atrium; how it was run: as §1
# Cavia porcellus [11] = species on record: Cavia porcellus; experiment: Inotropic effect in electrically driven left atrium from reserpine-treated guinea pig at the concentration of 10 e-3 M; format: functional, Cardiac atrium; how it was run: as §1
# Cavia porcellus [12] = species on record: Cavia porcellus; experiment: Inotropic effect in electrically driven left atrium from reserpine-treated guinea pig at the concentration of 5 x 10 e-5 M; format: functional, Cardiac atrium; how it was run: as §1
# Cavia porcellus [13] = species on record: Cavia porcellus; experiment: Effect on contractile force of spontaneously beating atria from reserpine treated guinea pigs at the concentration of 10 e-3 M; format: functional
# Cavia porcellus [14] = species on record: Cavia porcellus; experiment: Effect on contractile force of spontaneously beating atria from reserpine treated guinea pigs at the concentration of 5x 10 e-5 M; format: functional
# Cavia porcellus [15] = species on record: Cavia porcellus; experiment: Effect on frequency rate of spontaneously beating atria from reserpine treated guinea pigs at the concentration of 10 e-4 M; format: functional
# Cavia porcellus [16] = species on record: Cavia porcellus; experiment: Effect on contractile force of spontaneously beating atria from reserpine treated guinea pigs at the concentration of 10 e-4 M; format: functional
# Cavia porcellus [17] = species on record: Cavia porcellus; experiment: Inotropic effect in electrically driven left atrium from reserpine-treated guinea pig at the concentration of 10 e-4 M; format: functional, Cardiac atrium; how it was run: as §1
# Cavia porcellus [18] = species on record: Cavia porcellus; experiment: Effect on frequency rate of spontaneously beating atria from reserpine treated guinea pigs at the concentration of 2 x 10 e-3 M; format: functional
# Cavia porcellus [19] = species on record: Cavia porcellus; experiment: Effect on contractile force of spontaneously beating atria from reserpine treated guinea pigs at the concentration of 10 e-4 M (negative ionotropic effect); format: functional
# Cavia porcellus [20] = species on record: Cavia porcellus; experiment: Effect on contractile force of spontaneously beating atria from reserpine treated guinea pigs at the concentration of 5x 10 e-4 M (negative ionotropic effect); format: functional
# Cavia porcellus [21] = species on record: Cavia porcellus; experiment: Effect on contractile force of spontaneously beating atria from reserpine treated guinea pigs at the concentration of 10 e-3 M (negative ionotropic effect); format: functional
# Cavia porcellus [22] = species on record: Cavia porcellus; experiment: Effect on frequency rate of spontaneously beating atria from reserpine treated guinea pigs at the concentration of 5 x 10 e-5 M (negative chronotropic ionotropic effect)
# Cavia porcellus [23] = species on record: Cavia porcellus; experiment: Effect on frequency rate of spontaneously beating atria from reserpine treated guinea pigs at the concentration of 2 x 10 e-3 M (negative chronotropic ionotropic effect); format: functional
# Cavia porcellus [24] = species on record: Cavia porcellus; experiment: Effect on frequency rate of spontaneously beating atria from reserpine treated guinea pigs at the concentration of 5 x 10 e-4 M (negative chronotropic ionotropic effect); format: functional
# Cavia porcellus [25] = species on record: Cavia porcellus; experiment: Effect on contractile force of spontaneously beating atria from reserpine treated guinea pigs at the concentration of 2 x 10 e-3 M (negative ionotropic effect); format: functional
# Cavia porcellus [26] = species on record: Cavia porcellus; experiment: Effect on contractile force of spontaneously beating atria from reserpine treated guinea pigs at the concentration of 5x 10 e-5 M (negative ionotropic effect); format: functional
# Cavia porcellus [27] = species on record: Cavia porcellus; experiment: Effect on frequency rate of spontaneously beating atria from reserpine treated guinea pigs at the concentration of 10 e-4 M (negative chronotropic ionotropic effect); format: functional
# Cavia porcellus [28] = species on record: Cavia porcellus; experiment: Effect on frequency rate of spontaneously beating atria from reserpine treated guinea pigs at the concentration of 10 e-3 M (negative chronotropic ionotropic effect); format: functional
# Cavia porcellus [29] = species on record: Cavia porcellus; experiment: Effect on inotropic response to 10 e-6 8-phenyltheophylline in electrically driven left atrium from reserpine-treated guinea pigs; format: functional, Cardiac atrium
# How it was run: (§2)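 Paced left atrium (1.5 Hz, 0.5 g load) from reserpine-pretreated guinea pigs. Test agent (10^-4 or 5×10^-5 M) added to perfusion 10 min before cumulative 8-phenyltheophylline (10^-6–10^-4 M). Developed tension as % increase over control. Mean ± SEM of four assays from four experiments; Student's t test against atria without the test agent.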
# Cavia porcellus [30] = species on record: Cavia porcellus; experiment: Effect on inotropic response to 3 x 10 e-5 8-phenyltheophylline in electrically driven left atrium from reserpine-treated guinea pigs; format: functional, Cardiac atrium; how it was run: as §2
# Cavia porcellus [31] = species on record: Cavia porcellus; experiment: Effect on inotropic response to 3 x 10 e-6 8-phenyltheophylline in electrically driven left atrium from reserpine-treated guinea pigs; format: functional, Cardiac atrium; how it was run: as §2
# Cavia porcellus [32] = species on record: Cavia porcellus; experiment: Effect on inotropic response to 3 x 10 e-6 8-phenyltheophylline in electrically driven left atrium from reserpine-treated guinea pigs at 5 x 10 e-5 M; format: functional, Cardiac atrium; how it was run: as §2
# Cavia porcellus [33] = species on record: Cavia porcellus; experiment: Effect on inotropic response to 10 e-5 8-phenyltheophylline in electrically driven left atrium from reserpine-treated guinea pigs at 5 x 10 e-5 M; format: functional, Cardiac atrium; how it was run: as §2
# Cavia porcellus [34] = species on record: Cavia porcellus; experiment: Effect on inotropic response to 3 x 10 e-6 8-phenyltheophylline in electrically driven left atrium from reserpine-treated guinea pigs at 10 e-4 M; format: functional, Cardiac atrium; how it was run: as §2
# Cavia porcellus [35] = species on record: Cavia porcellus; experiment: Effect on inotropic response to 10 e-4 8-phenyltheophylline in electrically driven left atrium from reserpine-treated guinea pigs at 10 e-4 M; format: functional, Cardiac atrium; how it was run: as §2
# Cavia porcellus [36] = species on record: Cavia porcellus; experiment: Effect on inotropic response to 10 e-5 8-phenyltheophylline in electrically driven left atrium from reserpine-treated guinea pigs; format: functional, Cardiac atrium; how it was run: as §2
# Cavia porcellus [37] = species on record: Cavia porcellus; experiment: Effect on inotropic response to 10 e-6 8-phenyltheophylline in electrically driven left atrium from reserpine-treated guinea pigs at 5 x 10 e-5 M; format: functional, Cardiac atrium; how it was run: as §2
# Cavia porcellus [38] = species on record: Cavia porcellus; experiment: Effect on inotropic response to 3x 10 e-5 8-phenyltheophylline in electrically driven left atrium from reserpine-treated guinea pigs at 5 x 10 e-5 M; format: functional, Cardiac atrium; how it was run: as §2
# Cavia porcellus [39] = species on record: Cavia porcellus; experiment: Effect on inotropic response to 10 e-4 8-phenyltheophylline in electrically driven left atrium from reserpine-treated guinea pigs; format: functional, Cardiac atrium; how it was run: as §2
# Cavia porcellus [40] = species on record: Cavia porcellus; experiment: Effect on inotropic response to 10 e-4 8-phenyltheophylline in electrically driven left atrium from reserpine-treated guinea pigs at 5 x 10 e-5 M; format: functional, Cardiac atrium; how it was run: as §2
# Cavia porcellus [41] = species on record: Cavia porcellus; experiment: Effect on inotropic response to 10 e-5 8-phenyltheophylline in electrically driven left atrium from reserpine-treated guinea pigs at 10 e-4 M; format: functional, Cardiac atrium; how it was run: as §2
# Cavia porcellus [42] = species on record: Cavia porcellus; experiment: Effect on inotropic response to 3 x 10 e-5 8-phenyltheophylline in electrically driven left atrium from reserpine-treated guinea pigs at 10 e-4 M; format: functional, Cardiac atrium; how it was run: as §2
# Cavia porcellus [43] = species on record: Cavia porcellus; experiment: Effect on contractile force of spontaneously beating atria from reserpine treated guinea pigs at the concentration of 10 e-5 M (negative ionotropic effect); format: functional
# Cavia porcellus [44] = species on record: Cavia porcellus; experiment: Effect on inotropic response to 10 e-6 8-phenyltheophylline in electrically driven left atrium from reserpine-treated guinea pigs at 10 e-4 M; format: functional, Cardiac atrium; how it was run: as §2
# Cavia porcellus [45] = species on record: Cavia porcellus; experiment: Effect on contractile force of spontaneously beating atria from reserpine treated guinea pigs at the concentration of 10 e-5 M; arrhythmias; format: functional
SMILES,Increase (Cavia porcellus [1]) [%],logP [2],Increase (Cavia porcellus [3]) [%],Increase (Cavia porcellus [6]) [%],Increase (Cavia porcellus [7]) [%],Increase (Cavia porcellus [9]),Increase (Cavia porcellus [13]) [%],Increase (Cavia porcellus [14]) [%],Increase (Cavia porcellus [15]) [%],Increase (Cavia porcellus [18]) [%],Increase (Cavia porcellus [19]) [%],Increase (Cavia porcellus [20]) [%],Increase (Cavia porcellus [21]) [%],Increase (Cavia porcellus [22]),Increase (Cavia porcellus [23]) [%],Increase (Cavia porcellus [24]) [%],Increase (Cavia porcellus [25]) [%],Increase (Cavia porcellus [26]) [%],Increase (Cavia porcellus [27]) [%],Increase (Cavia porcellus [28]) [%],other results
Cc1[nH]c(=O)c(C#N)cc1-c1ccncc1 [MILRINONE],39.2,2.89,29.31,18.25,43.96,16.41% and 28.1%,33.09,31.32,35.26,31.79,,,,,,,,,,,Increase (Cavia porcellus [4]): 37.95%; Increase (Cavia porcellus [5]): 46.52%; Increase (Cavia porcellus [8]): 13.25%; Increase (Cavia porcellus [10]): 44.72%; Increase (Cavia porcellus [11]): 41.96%; Increase (Cavia porcellus [12]): 22.83%; Increase (Cavia porcellus [16]): 38.76%; Increase (Cavia porcellus [17]): 34.61%
O=C(O)c1cc(C(=O)c2ccccc2)c(-c2ccccc2)nc1O,,,,2.45,,,,,,,-10.02,-61.56,-90.39,-2.23% and -3.38%,-35.93,-14.43,-100,-1.52,-5.31,-25.3,
O=C(O)c1cc2c(nc1O)CC(c1ccccc1)CC2=O (stereo not given),,,-27.77,1.53,,0.58% and 1.22%,,2.21,,,-1.21,-7.59,-23.77,,-27.07,-4.58,,,-1.21,-13.88,
Nc1cc(-c2ccncc2)c[nH]c1=O [INAMRINONE],30.69,2.66,25.3,7.08,24.11,4.62% and 8.85%,28.81,11.52,15.68,26.3,,,,,,,,,,,Increase (Cavia porcellus [4]): 34.6%; Increase (Cavia porcellus [5]): 23.92%; Increase (Cavia porcellus [8]): 4.5%; Increase (Cavia porcellus [10]): 22.3%; Increase (Cavia porcellus [11]): 27%; Increase (Cavia porcellus [12]): 6.49%; Increase (Cavia porcellus [16]): 17.92%; Increase (Cavia porcellus [17]): 17.52%
N#Cc1cc(C(=O)c2ccccc2)c(-c2ccccc2)nc1O,,,,1.22,,0.5%,,,,,-22.26,-32.19,-35.54,-3.01%,-9.96,-6.26,-39.43,-6.67,-3.36,-8.29,
O=C(c1ccccc1)c1ccc(O)nc1-c1ccccc1,,3.82,,,,,,,,,-24.76,-38.32,-43.71,-4.26% and -9.3%,-40.57,-24.37,-46.27,-7.3,-14.92,-32.89,Increase (Cavia porcellus [29]): 4.27%; Increase (Cavia porcellus [30]): 14.72%; Increase (Cavia porcellus [31]): 7.33%; Increase (Cavia porcellus [32]): 8.13%; Increase (Cavia porcellus [33]): 14.44%; Increase (Cavia porcellus [34]): 11.38%; Increase (Cavia porcellus [35]): 27.05%; Increase (Cavia porcellus [36]): 11.19%; Increase (Cavia porcellus [37]): 5.7%; Increase (Cavia porcellus [38]): 17.41%; Increase (Cavia porcellus [39]): 20.81%; Increase (Cavia porcellus [40]): 25.91%; Increase (Cavia porcellus [41]): 18.78%; Increase (Cavia porcellus [42]): 20.17%; Increase (Cavia porcellus [43]): -2.67%; Increase (Cavia porcellus [44]): 4.56%
CC1(C)CC(=O)c2ccc(O)nc2C1,1.06,,4.71,0,1.09,0% and 1.27%,2.45,,1.05,2.65,-3.46,-5.5,,,,,,-3.45,,,
O=C(O)c1cc2c(nc1O)CCCC2=O,,,,,,,,,,,,,,,,,,,,,Increase (Cavia porcellus [45]): arrhythmias
CC(C)(C)C(=O)c1cc(C#N)c(O)nc1C(C)(C)C,,,,7.34,,2.98% and 0.28%,,11.34,,,-16.07,-66.56,-81.39,,-15.71,-6.73,-89.11,,-0.44,-14.41,
